Results taken from ChEMBL document CHEMBL3393056, “Identification of nicotinamide phosphoribosyltransferase (NAMPT) inhibitors with no evidence of CYP3A4 time-dependent inhibition and improved aqueous solubility” (Bioorg Med Chem Lett, 2015).

What was measured:
[1] = AUC in rat at 5 mg/kg, po; type: ADME, organism-based; parameters: dose 5 mg/kg, route oral; conditions: plasma
Summary of the method: (§1)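 Male Sprague Dawley rats and male beagle dogs were dosed IV at 1 mg/kg or orally at 5 mg/kg. Plasma concentration–time profiles were followed. Each time point is the mean from three separate animals.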

[2] = Half life in rat at 1 mg/kg, iv; type: ADME, organism-based; parameters: dose 1 mg/kg, route intravenous; conditions: in vivo; summary of the method: as §1
[3] = AUC in dog at 5 mg/kg, po; type: ADME, organism-based, Canis lupus familiaris; parameters: dose 5 mg/kg, route oral; conditions: plasma; summary of the method: as §1
[4] = Cmax in dog at 5 mg/kg, po; type: ADME, organism-based, Canis lupus familiaris; parameters: dose 5 mg/kg, route oral; conditions: in vivo; summary of the method: as §1
[5] = Clearance in dog at 1 mg/kg, iv; type: ADME, organism-based, Canis lupus familiaris; parameters: dose 1 mg/kg, route intravenous; conditions: in vivo; summary of the method: as §1
[6] = Oral bioavailability in rat at 5 mg/kg; type: ADME, organism-based; conditions: in vivo; summary of the method: as §1
[7] = Clearance in rat at 1 mg/kg, iv; type: ADME, organism-based; parameters: dose 1 mg/kg, route intravenous; conditions: in vivo; summary of the method: as §1
[8] = Oral bioavailability in dog at 5 mg/kg; type: ADME, organism-based, Canis lupus familiaris; conditions: in vivo; summary of the method: as §1
[9] = Volume of distribution at steady state in rat at 1 mg/kg, iv; type: ADME, organism-based; parameters: dose 1 mg/kg, route intravenous; conditions: in vivo, read-out: Vdss; summary of the method: as §1
[10] = Half life in dog at 1 mg/kg, iv; type: ADME, organism-based, Canis lupus familiaris; parameters: dose 1 mg/kg, route intravenous; conditions: in vivo; summary of the method: as §1
[11] = Volume of distribution at steady state in dog at 1 mg/kg, iv; type: ADME, organism-based, Canis lupus familiaris; parameters: dose 1 mg/kg, route intravenous; conditions: in vivo, read-out: Vdss; summary of the method: as §1
[12] = Cmax in rat at 5 mg/kg, po; type: ADME, organism-based; parameters: dose 5 mg/kg, route oral; conditions: in vivo; summary of the method: as §1

AUC [1] [µM·h] | half-life [2] [h] | AUC [3] [µM·h] | Cmax [4] [nM] | clearance [5] [mL/min/kg] | bioavailability [6] [%] | clearance [7] [mL/min/kg] | bioavailability [8] [%] | Vd [9] [L/kg] | half-life [10] [h] | Vd [11] [L/kg] | Cmax [12] [nM] | SMILES
3.3 | 1 | 33 | 4700 | 6.7 | 61 | 40 | 115 | 2 | 4.7 | 1.6 | 1000 | O=C(NCc1ccc(S(=O)(=O)c2cc(F)cc(F)c2)cn1)c1cc2ccncc2o1
1.2 | 0.6 |  |  |  | 62 | 105 |  | 3 |  |  | 1000 | O=C(NCc1ccc([S@@](=O)c2cc(F)cc(F)c2)cn1)c1cc2ccncc2o1
0.27 | 0.93 |  |  |  | 31 | 225 |  | 17 |  |  | 70 | CC(C)CN1CCC([S@](=O)c2ccc(CNC(=O)c3cc4ccncc4o3)cc2)CC1
3 | 2.3 | 28 | 8600 | 9.8 | 74 | 55 | 141 | 3.2 | 1.5 | 1 | 1500 | CC(C)n1cc(S(=O)(=O)c2ccc(CNC(=O)c3cc4ccncc4o3)nc2)cn1
